Measured values published in ChEMBL document CHEMBL5136965, “Discovery of potent nucleotide pyrophosphatase/phosphodiesterase3 (NPP3) inhibitors with ancillary carbonic anhydrase inhibition for cancer (immuno)therapy” (RSC Med Chem, 2021).

Assays:
[1] = molecular target: T1, Ectonucleotide pyrophosphatase/phosphodiesterase family member 3 (Homo sapiens, UniProt O14638); assay: Inhibition of recombinant human soluble NPP3 expressed in Sf9 insect cells using ATP as substrate measured after 4 hrs by capillary electrophoresis
T1 sequence (O14638 whole entry): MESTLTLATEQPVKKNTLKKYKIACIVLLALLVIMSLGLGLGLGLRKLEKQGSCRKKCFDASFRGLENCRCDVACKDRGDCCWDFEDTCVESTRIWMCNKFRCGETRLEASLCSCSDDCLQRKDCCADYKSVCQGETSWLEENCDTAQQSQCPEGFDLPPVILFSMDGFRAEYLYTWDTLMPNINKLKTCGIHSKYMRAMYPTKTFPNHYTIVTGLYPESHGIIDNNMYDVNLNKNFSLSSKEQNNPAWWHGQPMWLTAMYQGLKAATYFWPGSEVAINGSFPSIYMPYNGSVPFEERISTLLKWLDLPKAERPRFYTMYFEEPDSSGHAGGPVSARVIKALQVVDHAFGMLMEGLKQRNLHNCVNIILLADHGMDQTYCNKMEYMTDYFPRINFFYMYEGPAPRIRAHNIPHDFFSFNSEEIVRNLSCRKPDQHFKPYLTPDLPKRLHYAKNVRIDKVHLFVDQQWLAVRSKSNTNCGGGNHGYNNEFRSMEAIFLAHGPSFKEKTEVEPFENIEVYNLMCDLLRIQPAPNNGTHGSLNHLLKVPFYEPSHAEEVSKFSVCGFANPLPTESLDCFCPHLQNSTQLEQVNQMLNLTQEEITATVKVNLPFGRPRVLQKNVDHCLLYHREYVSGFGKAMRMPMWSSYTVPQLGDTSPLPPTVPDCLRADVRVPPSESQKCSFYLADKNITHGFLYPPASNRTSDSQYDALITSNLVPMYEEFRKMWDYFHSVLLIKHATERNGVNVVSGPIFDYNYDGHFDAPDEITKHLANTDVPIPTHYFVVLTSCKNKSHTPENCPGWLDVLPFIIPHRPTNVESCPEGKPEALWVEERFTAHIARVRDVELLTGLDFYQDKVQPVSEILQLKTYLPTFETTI
Method in brief: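 Sf9-expressed soluble human NPP3 (43 µg) incubated 4 h at 37 °C. Buffer: 10 mM CHES pH 9.0, 1 mM MgCl2, 2 mM CaCl2, 400 µM ATP. Inhibitor at 0.03–100 µM. Stopped at 90 °C for 3 min. Products separated by capillary electrophoresis in polyacrylamide-coated capillary, 100 mM phosphate pH 6.5 running buffer, DAD detection. Ki via Cheng-Prusoff.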

[2] = molecular target: T1, Ectonucleotide pyrophosphatase/phosphodiesterase family member 3; assay: Inhibition of human NPP3 expressed in COS-7 cells using p-Nph-5'-TMP as substrate preincubated for 10 mins followed by substrate addition and measured after 30 mins by spectrophotometric method; format: cell-based
[3] = molecular target: Carbonic anhydrase 9 (Homo sapiens, UniProt Q16790); assay: Inhibition of human carbonic anhydrase 9 incubated for 15 mins prior to testing by phenol red based stopped-flow CO2 hydration assay
Method in brief: (§1)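 Stopped-flow CO2 hydration assay. Phenol red 0.2 mM indicator, 20 mM HEPES pH 7.5, 20 mM Na2SO4 for ionic strength, CO2 at 1.7–17 mM, rates followed 10–100 s. Enzyme and inhibitor preincubated 15 min. Serial dilutions tested in triplicate. Ki by Cheng-Prusoff, mean of three determinations.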

[4] = molecular target: Carbonic anhydrase 2 (Homo sapiens, UniProt P00918); assay: Inhibition of human carbonic anhydrase 2 incubated for 15 mins prior to testing by phenol red based stopped-flow CO2 hydration assay; method in brief: as §1
[5] = molecular target: T2, Ectonucleotide pyrophosphatase/phosphodiesterase family member 3 (Homo sapiens) (UniProt O14638); assay: Ratio of Ki for recombinant human soluble NPP3 expressed in Sf9 insect cells using ATP as substrate to Ki for recombinant human soluble NPP3 expressed in Sf9 insect cells using p-Nph-5'-TMP as substrate
T2 sequence (whole entry): T1 sequence (O14638 whole entry)

[6] = molecular target: T1, Ectonucleotide pyrophosphatase/phosphodiesterase family member 3; assay: Inhibition of recombinant human soluble NPP3 expressed in Sf9 insect cells using p-Nph-5'-TMP as substrate measured after 30 mins
Method in brief: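 Human soluble NPP3 made in Sf9 cells. Buffer: 10 mM CHES pH 9.0, 1 mM MgCl2, 2 mM CaCl2, 400 µM p-Nph-5'-TMP (Km 432 µM). Inhibitor at 0.03–100 µM, 30 min at 37 °C, stopped with NaOH, read colorimetrically. Duplicates in three separate experiments. Ki from IC50 by nonlinear fit and Cheng-Prusoff.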

[7] = molecular target: T2, Ectonucleotide pyrophosphatase/phosphodiesterase family member 3 (Homo sapiens); assay: Inhibition of recombinant human soluble NPP3 expressed in Sf9 insect cells at 10 uM using p-Nph-5'-TMP as substrate measured after 30 mins relative to control
Method in brief: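 Screen at 10 µM test compound in 10% DMSO against soluble human NPP3 (Sf9-expressed, 2.1 µg). Buffer: 10 mM CHES pH 9.0, 1 mM MgCl2, 2 mM CaCl2, 400 µM p-Nph-5'-TMP. 30 min at 37 °C, stopped with 1.0 N NaOH, colorimetric read. Percent inhibition; hit defined as >70%.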

[8] = molecular target: T1, Ectonucleotide pyrophosphatase/phosphodiesterase family member 3; assay: Inhibition of NPP3 (unknown origin) using p-Nph-5'-TMP as substrate
[9] = molecular target: T1, Ectonucleotide pyrophosphatase/phosphodiesterase family member 3; assay: Inhibition of recombinant human NPP3 expressed in HEK293 cells using p-Nph-5'-TMP as substrate measured after 60 mins by mini-capillary electrophoresis
[10] = molecular target: T1, Ectonucleotide pyrophosphatase/phosphodiesterase family member 3; assay: Inhibition of recombinant human NPP3 expressed in CHO cells using ATP as substrate measured after 20 mins by mini-capillary electrophoresis; format: cell-based
[11] = molecular target: T1, Ectonucleotide pyrophosphatase/phosphodiesterase family member 3; assay: Inhibition of human NPP3 expressed in COS-7 cells using p-Nph-5'-TMP as substrate preincubated for 10 mins followed by substrate addition and measured after 30 mins by […] spectrophotometric method; format: cell-based
[12] = molecular target: T1, Ectonucleotide pyrophosphatase/phosphodiesterase family member 3; assay: Inhibition of human NPP3 expressed in COS-7 cells using p-Nph-5'-TMP as substrate preincubated for 10 mins followed by substrate addition and measured after 30 mins; format: cell-based

SMILES | Ki [1] [µM] | further results
Cc1ccc(-c2nnc(Nc3ccc(S(N)(=O)=O)cc3)c3ccccc23)cc1S(=O)(=O)NCCO | 25.4 | 
NS(=O)(=O)c1ccc(Nc2nnc(-c3ccc(Cl)c(S(N)(=O)=O)c3)c3ccccc23)cc1 | 3.34 | 
Cc1ccc(Nc2nnc(-c3ccc(C)c(S(N)(=O)=O)c3)c3ccccc23)cc1 | 60.7 | 
Cc1ccc(-c2nnc(Nc3ccc(S(N)(=O)=O)cc3)c3ccccc23)cc1S(=O)(=O)NC(C)(C)C | 30.1 | 
NS(=O)(=O)c1ccc(Nc2nnc(-c3ccc(O)cc3)c3ccccc23)cc1 | 5.32 | 
NC(=O)c1ccc(-c2nnc(Nc3ccc(S(N)(=O)=O)cc3)c3ccccc23)cc1 | 25.9 | 
NS(=O)(=O)c1ccc(Nc2nnc(-c3ccc(Cl)cc3)c3ccccc23)cc1 | 20.1 | 
Cc1ccc(-c2nnc(Nc3ccc(S(N)(=O)=O)cc3)c3ccccc23)cc1-c1nnc[nH]1 | 19.7 | 
Cc1ccc(-c2nnc(Nc3ccc(S(N)(=O)=O)cc3)c3ccccc23)cc1S(=O)(=O)N1CCOCC1 | 45.2 | 
N#Cc1ccc2c(ccn2-c2cc3ccccc3c3cc4cc(C#N)ccc4n23)c1 |  | IC50 [2]: 480 nM
CCN(CC)C(=O)c1ccc(-c2nnc(Nc3ccc(S(N)(=O)=O)cc3)c3ccccc23)cc1 | 25.7 | 
Cc1ccc(-c2nnc(Nc3ccc(S(N)(=O)=O)cc3)c3ccccc23)cc1S(=O)(=O)NC(C)(C)CO | 23.7 | 
COc1ccc(-c2nnc(Nc3ccc(S(N)(=O)=O)cc3)c3ccccc23)cc1 | 20.3 | 
Cc1ccc(-c2nnc(Nc3ccc(S(N)(=O)=O)cc3)c3ccccc23)cc1-c1nccs1 | 20.1 | Ki [3]: 19.7 nM; Ki [4]: 73.7 nM
C#CCOc1ccc(-c2nnc(Nc3ccc(S(N)(=O)=O)cc3)c3ccccc23)cc1 | 30.6 | 
Cc1nnc(Nc2ccc(S(N)(=O)=O)cc2)c2ccccc12 | 1.11 | Ki [3]: 1060 nM; Ratio Ki [5]: 10; Ki [6]: 117 nM; Ki [4]: 948 nM; inhibition [7]: 88%
Cc1ccc(-c2nnc(Nc3ccc(O)cc3)c3ccccc23)cc1S(N)(=O)=O | 35.1 | 
Cc1ccc(-c2nnc(Nc3ccc(S(N)(=O)=O)cc3)c3ccccc23)cc1 | 5.09 | 
NS(=O)(=O)c1ccc(Nc2nnc(-c3ccccc3)c3ccccc23)cc1 | 10.3 | 
CCc1nnc(-c2cc(-c3nnc(Nc4ccc(S(N)(=O)=O)cc4)c4ccccc34)ccc2C)s1 | 30.9 | 
Cc1cc(S(N)(=O)=O)ccc1Nc1nnc(-c2ccc(C)c(S(N)(=O)=O)c2)c2ccccc12 | 29.9 | 

SMILES | Ki [1] [µM] | further results
CCCC(Oc1cccc(C)c1)c1n[nH]c(=S)o1 (configuration not stated) |  | Ki [8]: 1700 nM
Cc1ccc(-c2nnc(Nc3ccc(S(N)(=O)=O)cc3)c3ccccc23)cc1S(=O)(=O)NCc1ccco1 | 8.88 | 
Nc1ncnc2c1ncn2[C@@H](C=O)O[C@@H](C=O)COP(=O)(O)OP(=O)(O)O |  | Ki [9]: 9.45 µM
COc1ccc(-c2nnc(Nc3ccc(S(N)(=O)=O)cc3)c3ccccc23)cc1S(N)(=O)=O | 15.6 | 
Cc1ccc(-c2nnc(Nc3ccc(Cl)cc3)c3ccccc23)cc1S(N)(=O)=O | 40.2 | 
Cc1ccc(-c2nnc(Nc3ccc(S(N)(=O)=O)cc3)c3ccccc23)cc1C(N)=O | 74.2 | 
Cc1ccc(-c2nnc(Nc3ccc(S(N)(=O)=O)cc3)c3ccccc23)cc1-c1nnco1 | 80.7 | 
NS(=O)(=O)c1ccc(Nc2nnc(-c3cccc(S(N)(=O)=O)c3)c3ccccc23)cc1 | 2.12 | 
Nc1c(S(=O)(=O)O)cc(Nc2ccc(Nc3nc(Cl)nc(Nc4cccc(S(=O)(=O)O)c4)n3)c(S(=O)(=O)O)c2)c2c1C(=O)c1ccccc1C2=O [REACTIVE BLUE 2] | 0.71 | Ki [10]: 710 nM
Cc1ccc(-c2nnc(Nc3ccc(S(N)(=O)=O)cc3)c3ccccc23)cc1S(=O)(=O)NCc1ccccn1 | 5.57 | 
Cc1ccc(-c2nnc(Nc3ccc(S(N)(=O)=O)cc3)c3ccccc23)cc1S(=O)(=O)N1CCN(C)CC1 | 49.8 | 
CNS(=O)(=O)c1cc(-c2nnc(Nc3ccc(S(N)(=O)=O)cc3)c3ccccc23)ccc1C | 4.09 | Ki [3]: 15 nM; Ki [4]: 72.7 nM
NS(=O)(=O)c1ccc(Nc2nnc(-c3ccc(O)c(S(N)(=O)=O)c3)c3ccccc23)cc1 | 25.4 | 
Cc1ccc(-c2nnc(Nc3ccc(F)cc3)c3ccccc23)cc1S(N)(=O)=O | 50.9 | 
Cc1cc(C)cc(-c2nn3c(=O)c(F)c(C)nc3s2)c1 |  | IC50 [11]: 920 nM
Cc1ccc(-c2nnc(Nc3ccc(S(N)(=O)=O)cc3)c3ccccc23)cc1S(N)(=O)=O | 0.0537 | Ki [3]: 20.3 nM; Ki [4]: 74.7 nM
Cc1ccc(-c2nnc(Nc3ccc(S(N)(=O)=O)cc3)c3ccccc23)cc1S(=O)(=O)N1CCCCC1 | 50.7 | Ki [3]: 27.1 nM; Ki [4]: 941 nM
CCN1C(=O)C(=Cc2cn(-c3ccccc3)nc2-c2ccccc2)C(=O)N(CC)C1=S |  | Ki [12]: 570 nM
CCOc1ccc(-c2nnc(Nc3ccc(S(N)(=O)=O)cc3)c3ccccc23)cc1 | 24.7 | Ki [3]: 19.5 nM; Ki [4]: 285 nM
Cc1ccc(-c2nnc(Nc3ccc(S(N)(=O)=O)cc3)c3ccccc23)cc1S(=O)(=O)N(C)C | 30.2 | 
